Sampled rows, rich in hits. Any-hit rate of the full collection: about 2.6%.
EP2 antag – human EP2 receptor antagonists, primary screen, TR-FRET cAMP, C6 glioma cells; Prostaglandin E2 receptor EP2 subtype (Homo sapiens), P43116; C6 glioma cells expressing human EP2; cells stimulated with saturating PGE2; inhibition, % at 25 µM; 0.52% of 260,000 active; AID 1422, 2008;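 active means percent inhibition above 40 after rounding to a whole number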;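 further: rat C6 glioma host cells with rolipram phosphodiesterase inhibitor present; the protocol text gives 20 µM as final concentration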
Target sequence (P43116 whole entry, looked up): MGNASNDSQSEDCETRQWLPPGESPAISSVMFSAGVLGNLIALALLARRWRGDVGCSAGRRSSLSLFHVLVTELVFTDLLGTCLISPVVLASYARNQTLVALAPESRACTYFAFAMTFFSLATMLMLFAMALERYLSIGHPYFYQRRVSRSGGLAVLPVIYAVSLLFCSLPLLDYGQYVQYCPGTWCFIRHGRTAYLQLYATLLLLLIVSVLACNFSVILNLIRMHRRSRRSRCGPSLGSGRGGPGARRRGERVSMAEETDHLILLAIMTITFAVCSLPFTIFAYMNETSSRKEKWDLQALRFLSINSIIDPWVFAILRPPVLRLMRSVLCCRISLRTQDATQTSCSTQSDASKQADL
EP2 modulator – EP2 receptor modulators, cAMP readout, primary screen, cell-based, HTRF cAMP, PGE2 stimulation | Prostaglandin E2 receptor EP2 subtype (Homo sapiens), P43116 | EP2-expressing cells, cAMP HTRF FRET, PGE2 co-stimulation | induction, % at 25 µM | 0.83% of 260,000 active | AID 940, 2007;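 active means compounds whose cAMP rise, as percent of the full-agonist control response, exceeds 60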;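 further: rat C6 glioma line stably carrying human EP2 under a CMV promoter; the protocol text gives 20 µM as final concentration; 100% = response of wells given 1 µM PGE2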
Exocytosis inh – LAMP-1 surface exposure blockers, TALL-104 cells – cell-based, flow cytometry, MLPCN library, primary screen; inhibition, % at 10 µM; 0.66% of 360,000 active; TALL-104 LAMP-1 surface exposure; cells stimulated with thapsigargin and PMA;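 active means inhibition above about 55%, limit read from the data; inconclusive means no clear call, values can overlap the other calls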
MC4R antagonist – MC4R antagonists of cAMP signaling, primary screen, cell-based, TR-FRET, antagonist arm of biased-ligand search; Melanocortin receptor 4 (Homo sapiens), P32245; MC4R-expressing cells, MTII-stimulated cAMP, LANCE TR-FRET; inhibition, % at 6.5 µM; 0.48% of 360,000 active;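 active means inhibition above its plate's cutoff, the mean of tested wells on that plate plus 3 SD, cut at about 29% in these data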;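 further: 0% = Melanotan II alone and 100% = Melanotan II plus saturating MCL0020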
Target sequence (P32245 whole entry, looked up): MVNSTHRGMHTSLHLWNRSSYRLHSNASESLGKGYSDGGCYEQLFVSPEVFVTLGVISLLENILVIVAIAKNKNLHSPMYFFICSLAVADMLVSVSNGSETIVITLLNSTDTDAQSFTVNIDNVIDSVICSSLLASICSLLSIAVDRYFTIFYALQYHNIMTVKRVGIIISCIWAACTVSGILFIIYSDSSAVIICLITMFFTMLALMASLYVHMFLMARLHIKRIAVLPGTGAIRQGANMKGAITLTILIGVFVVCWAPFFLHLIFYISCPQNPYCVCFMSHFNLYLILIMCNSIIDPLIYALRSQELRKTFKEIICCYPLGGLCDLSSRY
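Assay system: human MC4R-expressing U2OS cells; reagent: Melanotan II stimulation of cells; dosing: 6.5 µM single dose; timing: compound 30 min, challenge 1 h, detection 1 h; signal: TR-FRET cAMP assay; replicates: one well per compound, no replicates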
T cell HTS – modulators of CD8 T cell-vesicle binding, primary screen, mouse 2C CD8+ T cells, flow cytometry | 2C CD8+ T cell-vesicle binding; active compounds read low | response (vesicle binding), % at 7 µM | 0.068% of 330,000 active;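 active means response, share of CD8 T cells binding vesicles, and their 90th percentile fluorescence all below set limits, cut at about 80% in these data, passing the limit was not always enough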;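 further: values below 100% mean blocked vesicle binding to the CD8+ T cells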
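incubation = binding step 1.5 h, 37 °C, antibody labelling 20 min, ice | test system = 2C mouse CD8+ T cells | read-out basis = percent CD8+ FL2 mean versus row control | controls = Peptide-free naked vesicles (low) and QL9 vesicles with 0.7% DMSO vehicle (high) | detection = flow cytometry of vesicle-bound cells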
MC4R ag barr – MC4R agonists recruiting beta-arrestin, primary screen, cell-based, luminescence, agonist arm of biased-ligand search; U2OS MC4R beta-arrestin complementation; percent of melanotan II response, DMSO zero; activation, % at 8.9 µM; Melanocortin receptor 4 (Homo sapiens), P32245; 0.98% of 360,000 active; AID 540308, 2011;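 active means activation above a per-plate cutoff, the mean activation of sample wells on that plate plus 3 SD, cut at about 8% in these data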
cAMP nonselect – nonselective cAMP signaling inhibitors, parental cells, counter-screen for MC4R biased antagonist project, cell-based, TR-FRET, U2OS, forskolin, triplicate. AID 602193, 2012. inhibition, % at 6.5 µM. shares compounds with MC4R antagonist. LANCE TR-FRET. 26% of 1,600 active;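 active means mean inhibition over triplicates above the low-control well mean plus 3 SD, set per campaign, cut at about 13% in these data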;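 further: signal is single emission at 671 nm which falls as cellular cAMP rises; 0% = forskolin-stimulated wells and 100% = buffer without forskolin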
MC4R cAMP antag – MC4R cAMP antagonists, retest, confirmation, cell-based, TR-FRET. MC4R-expressing cells, MTII-stimulated cAMP. shares compounds with MC4R antagonist. AID 602195, 2012. inhibition, % at 6.5 µM. 27% of 1,600 active; in the data active means inhibition above about 29%;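 further: 0% = agonist stimulated wells alone and 100% = agonist stimulated wells plus saturating reference antagonist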
* marks the source's active call; other numbers are inactive results; i = inactive; ? = inconclusive; / = no result shown.

SMILES	EP2 antag	EP2 modulator	Exocytosis inh	MC4R antagonist	T cell HTS	MC4R ag barr	cAMP nonselect	MC4R cAMP antag
COc1ccc(C(=O)/C=C/C(=O)N(CC(=O)NC2CCCCC2)Cc2ccccc2)c(O)c1	18.6	-80.2	46.0	39.9*	/	-1.7	4.7	10.5
CC(C)c1nc2oc3c(NCc4cccnc4)ncnc3c2c2c1CCC2	15.4	37.3	-1.9	6.7	462.4	0.6	/	/
CCOC(=O)c1c(NC(C)=O)sc2c1CCN(Cc1ccccc1)C2	/	/	0.3	4.0	545.9	2.5	/	/
COCCCNC(=O)/C=C1\Sc2ccccc2N(Cc2ccccc2F)C1=O	7.2	-16.1	2.9	44.3*	171.6	0.3	46.1*	34.4*
O=C1OCCC1Sc1nc2ccccc2n1Cc1ccccc1 (stereo not drawn)	9.9	23.5	-1.8	30.0*	239.8	-1.9	10.0	36.9*
Cc1c(CC(=O)O)c(=O)oc2cc(OCc3ccc(F)cc3Cl)ccc12	/	/	4.4	0.7	239.9	-0.8	/	/
COc1ccc(-n2c(SC3CCOC3=O)nc3ccccc32)cc1 (stereo not drawn)	14.3	54.2	3.0	42.1*	611.5	-0.6	10.7	22.8
O=C(CCCCCn1nnc2ccccc2c1=O)N[C@H](C(=O)O)c1ccccc1	7.1	2.9	0.8	-1.7	91.7	2.8	/	/
COc1ccc(-c2nn(-c3ccccc3)cc2C(=O)N(C)CC(=O)Nc2ccccc2Br)cc1	/	/	1.3	3.3	/	-1.6	/	/
C=CCSc1nc2ccccc2c(=O)n1C1CCOC(C)(C)C1 (stereo not drawn)	5.3	75.8*	20.6	34.4*	289.6	5.6	-3.0	5.6
CC(C)c1nnc(NC(=O)c2nc(S(=O)(=O)Cc3ccc(F)cc3)ncc2Cl)s1	/	/	9.4	56.0*	535.4	-2.6	15.6*	39.2*
N#CC(C#N)=C1C=CC=CN1/C(=C\c1ccco1)C(=O)c1ccc(Cl)cc1	29.3	-64.1	90.1*	33.7*	234.8	-3.3	28.8*	43.2*
CCSc1nnc(NC(=O)c2nc(S(=O)(=O)Cc3ccc(F)cc3)ncc2Cl)s1	/	/	4.6	49.1*	359.8	-2.0	14.4*	20.3
Cc1nc2cc(C(=O)N3CCC(c4ccncc4)CC3)ccc2n1-c1ccccc1	7.6	-66.7	/	/	/	/	/	/
CC(=O)Nc1ccc(C(=O)N2CC(C)OC(C)C2)cc1 (stereo not drawn)	9.5	-2.7	/	/	/	/	/	/
CC1CCc2nc(N)c(C#N)c(-c3cccn3C)c2C1 (stereo not drawn)	22.6	9.0	0.2	-3.7	332.8	-0.5	/	/
Cc1nc2ccccn2c1C(=O)NCCCN1CCOCC1	9.7	8.2	-5.9	4.4	158.1	4.0	/	/
O=C(OCC(=O)N1CCCC1=O)c1ncc(Cl)c(Cl)c1Cl	/	/	16.4	31.0*	437.7	-0.7	4.3	-4.3
CC1C(C#N)=C(N)OC2=C1C(=O)CC(c1ccccc1)C2 (stereo not drawn)	3.8	-9.8	-0.5	15.0	320.0	-0.4	/	/
O=C(Nc1nnc(-c2ccccc2)s1)c1ccccc1O	/	/	8.8	30.7*	270.5	0.8	0.3	-1.9
COc1ccc(C(=O)/C=C/C(=O)N(CC(=O)NC2CCCCC2)Cc2ccccc2OC)c(O)c1	5.7	-48.0	41.3	48.2*	/	-5.7	6.7	14.2
Cc1cnc(NC(=O)Cc2ccccc2Cl)s1	/	/	-13.5	29.8*	201.4	0.2	-0.5	-5.5
Cc1ccc(CS(=O)(=O)c2ncc(Cl)c(C(=O)Nc3ccc(OC(F)F)cc3)n2)cc1	/	/	35.2	40.5*	379.2	-4.1	23.2*	13.2
CC1(C(=O)Nc2ccc3ccccc3c2)CCC(=O)N1C1CC1 (stereo not drawn)	/	/	12.0	/	/	/	/	/
COc1ccc(CNC(=O)CCCSc2nc(-c3ccco3)cc(C(F)(F)F)n2)cc1	9.5	-114.2	/	/	/	/	/	/
SMILES	EP2 antag	EP2 modulator	Exocytosis inh	MC4R antagonist	T cell HTS	MC4R ag barr	cAMP nonselect	MC4R cAMP antag
O=C(N/N=C(\c1ccccc1)c1cccnc1)c1cccc(F)c1	/	/	3.4	4.0	i	-3.0	/	/
CS(=O)(=O)c1ccccc1COC(=O)Nc1ccc(Cl)cc1	8.7	-32.6	-0.3	1.7	410.4	0.3	/	/
COC(=O)c1c(N2C(=O)[C@H]3[C@@H](C2=O)[C@]2(C(=O)Nc4c2ccc(C)c4C)N2CCC[C@@H]32)sc(C)c1C	13.1	23.5	1.0	33.3*	124.2	1.6	2.6	14.0
Cc1cc(C)c(S(=O)(=O)NCC(=O)NCc2ccccn2)c(C)c1	0.5	0.9	-1.5	30.4*	387.2	-2.6	0.3	-1.8
O=C(NCC(c1ccco1)N1CCOCC1)c1ccc(F)cc1 (stereo not drawn)	/	/	2.2	-0.3	619.5	-1.5	/	/
COC(=O)COc1ccc(NS(=O)(=O)c2cccc([N+](=O)[O-])c2)cc1	9.8	6.2	6.1	30.8*	188.7	-2.3	22.3*	43.2*
O=C(CCN1CCOCC1)c1ccc(Cl)cc1	7.9	21.5	35.2	6.4	501.0	1.3	/	/
O=C(CSc1c2c(nc3ccc(Cl)cc13)CCCC2)N1CCN(C(=O)c2ccco2)CC1	/	/	13.9	40.5*	/	-1.7	-9.5	20.7
CSc1nnc(NC(=O)c2nc(S(=O)(=O)Cc3cccc(C)c3)ncc2Cl)s1	/	/	6.4	59.1*	342.8	-2.6	28.6*	48.0*
O=C(Cc1ccc(Br)cc1)OCC(=O)N1CCCCCC1	/	/	-1.4	5.8	395.1	-2.7	/	/
N#CC(C#N)=C1C=CC=CN1/C(=C\c1ccco1)C(=O)c1ccc(-c2ccccc2)cc1	10.7	3.6	28.4	31.2*	317.9	-4.1	-0.5	12.7
CCOc1ccc(-c2nnc3ccc(SCC(=O)N4CCN(c5ccccc5)CC4)nn23)cc1	/	/	8.1	31.8*	/	0.3	2.9	4.3
